# Laboratory results from ChEMBL document CHEMBL1145016, “Synthesis and antitumor activity of conjugates of muramyldipeptide or normuramyldipeptide with hydroxyacridine/acridone derivatives” (J Med Chem, 2003).
# Active and inactive are the calls of the source.
# Tests used:
# MCF7 [1] = experiment: Tested for cytotoxicity of compound against MCF-7 (breast) cell line; IA means inactive.; type: functional, cell-based; settings: Homo sapiens
# NCI-H460 [2] = experiment: Tested for cytotoxicity of compound against NCI-H460 (lung)cell line; IA means inactive.; type: functional, cell-based; settings: Homo sapiens
# SF-268 [3] = experiment: Tested for cytotoxicity of compound against SF-268 (CNS) cell line; IA means inactive.; type: functional, cell-based; settings: Homo sapiens
# Mus musculus [4] = experiment: Evaluated in vivo for toxic deaths of mice at 0.90 mg/kg for 7 days by intraperitoneal treatment on RXF-393 renal cell line; type: toxicity, organism-based; parameters: dose 0.9 mg/kg, route intraperitoneal; settings: ip, 0.9 mg/kg, 168 h
# Summary of the method: (§1)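 Nude mice carrying subcutaneous human tumor xenografts, tested at NCI Bethesda; compound given on the stated schedule, intraperitoneally (IP) or intravenously (IV). Three dose levels were tested, and the table reports only the optimal one. Toxic deaths are scored per treatment group alongside tumor weight end points.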
# Mus musculus [5] = experiment: Evaluated in vivo for percent growth delay in mice at 0.90 mg/kg for 7 days by intraperitoneal treatment on RXF-393 renal cell line; type: functional; settings: dose 0.9 mg/kg
# Mus musculus [6] = experiment: Evaluated in vivo for toxic deaths of mice at 1.34 mg/kg for 7 days by intraperitoneal treatment on NCI-H460 non-small cell lung cell line; type: toxicity, organism-based; parameters: dose 1.34 mg/kg, route intraperitoneal; settings: ip, 168 h; summary of the method: as §1
# Mus musculus [7] = experiment: Evaluated in vivo for percent of tumor weight in treated/control of mice at 1.80 mg/kg for 24 (38) days by intravenous treatment on MDA-MB-435 breast cell line; type: functional; settings: dose 1.8 mg/kg
# Mus musculus [8] = experiment: Evaluated in vivo for toxic deaths of mice at 1.80 mg/kg for 24 (38) days by intravenous treatment on MDA-MB-435 breast […] cell line; type: toxicity, organism-based; parameters: dose 1.8 mg/kg, route intravenous; settings: 1.8 mg/kg; summary of the method: as §1
# Mus musculus [9] = experiment: Evaluated in vivo for toxic deaths of mice at 1.00 mg/kg for 7 days by intraperitoneal treatment on AS283 lymphoma cell line; type: toxicity, organism-based; parameters: dose 1 mg/kg, route intraperitoneal; settings: ip, 168 h; summary of the method: as §1
# [10] = Evaluated in vivo for intraperitoneal + subcutaneous score in hallow fiber assay; type: functional
# Summary of the method: (§2)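 NCI hollow fiber preliminary in vivo assay; scores recorded separately for intraperitoneal (ip) and subcutaneous (sc) fiber implantation sites, with an activity criterion applied (Y/N). Procedure detailed in prior work.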
# Mus musculus [11] = experiment: Evaluated in vivo for percent growth delay in mice at 1.80 mg/kg for 24 (38) days by intravenous treatment on MDA-MB-435 breast cell line; type: functional; settings: dose 1.8 mg/kg
# [12] = Evaluated in vivo for intraperitoneal score in hallow fiber assay; type: functional; summary of the method: as §2
# Mus musculus [13] = experiment: Evaluated in vivo for percent of tumor weight in treated/control of mice at 1.34 mg/kg for 7 days by intraperitoneal treatment on NCI-H460 non-small cell lung cell line; type: functional
# Mus musculus [14] = experiment: Evaluated in vivo for percent growth delay in mice at 0.67 mg/kg for 12 days by intraperitoneal treatment on COLO 205 colon cell line; type: functional
# Mus musculus [15] = experiment: Evaluated in vivo for percent of tumor weight in treated/control of mice at 0.67 mg/kg for 12 days by intraperitoneal treatment on COLO 205 colon cell line; type: functional
# [16] = Evaluated in vivo for subcutaneous score in hallow fiber assay; type: functional; summary of the method: as §2
# Mus musculus [17] = experiment: Evaluated in vivo for toxic deaths of mice at 1.50 mg/kg for 10 days by intraperitoneal treatment on UACC-62 melanoma cell line; type: toxicity, organism-based; parameters: dose 1.5 mg/kg, route intraperitoneal; settings: ip, 1.5 mg/kg, 240 h; summary of the method: as §1
# [18] = Tested for cytotoxicity (lethal concentration) of compound, activity expressed as MID log LC50; type: functional
# Summary of the method: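 MID is the calculated mean of LC50 concentrations (M) across the cell line panel, where LC50 is the half-lethal concentration. It is reported as a log value.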
# Mus musculus [19] = experiment: Evaluated in vivo for percent growth delay in mice at 0.90 mg/kg for 5 days by intraperitoneal treatment on HCT-15 colon cell line; type: functional; settings: dose 0.9 mg/kg
# Mus musculus [20] = experiment: Evaluated in vivo for percent of tumor weight in treated/control of mice at 1.50 mg/kg for 10 days by intraperitoneal treatment on UACC-62 melanoma cell line; type: functional; settings: dose 1.5 mg/kg
# Mus musculus [21] = experiment: Evaluated in vivo for percent growth delay in mice at 1.34 mg/kg for 7 days by intraperitoneal treatment on NCI-H460 non-small cell lung cell line; type: functional
# Mus musculus [22] = experiment: Evaluated in vivo for percent of tumor weight in treated/control of mice at 0.90 mg/kg for 5 days by intraperitoneal treatment on HCT-15 colon cell line; type: functional; settings: dose 0.9 mg/kg
# Mus musculus [23] = experiment: Evaluated in vivo for percent of tumor weight in treated/control of mice at 0.90 mg/kg for 7 days by intraperitoneal treatment on RXF-393 renal cell line; type: functional; settings: dose 0.9 mg/kg
# Mus musculus [24] = experiment: Evaluated in vivo for percent growth delay in mice at 1.50 mg/kg for 10 days by intraperitoneal treatment on UACC-62 melanoma cell line; type: functional; settings: dose 1.5 mg/kg
# Mus musculus [25] = experiment: Evaluated in vivo for toxic deaths of mice at 0.90 mg/kg for 5 days by intraperitoneal treatment on HCT-15 colon cell line; type: toxicity, organism-based; parameters: dose 0.9 mg/kg, route intraperitoneal; settings: ip, 0.9 mg/kg, 120 h; summary of the method: as §1
# Mus musculus [26] = experiment: Evaluated in vivo for toxic deaths of mice at 0.67 mg/kg for 12 days by intraperitoneal treatment on COLO 205 colon cell line; type: toxicity, organism-based; parameters: dose 0.67 mg/kg, route intraperitoneal; settings: ip, 288 h; summary of the method: as §1
# Mus musculus [27] = experiment: Evaluated in vivo for percent of tumor weight in treated/control of mice at 1.00 mg/kg for 7 days by intraperitoneal treatment on AS283 lymphoma cell line; type: functional
# Mus musculus [28] = experiment: Evaluated in vivo for percent growth delay in mice at 1.00 mg/kg for 7 days by intraperitoneal treatment on AS283 lymphoma cell line; type: functional
# SF-268 [29] = experiment: Tested for cytotoxicity of compound against SF-268 (CNS) cell line; Compound was active.; type: functional, cell-based; settings: Homo sapiens
# NCI-H460 [30] = experiment: Tested for cytotoxicity of compound against NCI-H460 (lung)cell line; Compound was active.; type: functional, cell-based; settings: Homo sapiens
# MCF7 [31] = experiment: Tested for cytotoxicity of compound against MCF-7 (breast) cell line; Compound was active.; type: functional, cell-based; settings: Homo sapiens
compound,measurement,setting,value
CC(=O)N[C@@H]1[C@H](OCc2ccccc2)OC(CO)C(O)[C@H]1OC(C)C(=O)N[C@@H](C(=O)N[C@H](CCC(=O)OCCCNC(=O)c1cccc2cc3ccccc3nc12)C(N)=O)C(C)C (stereo partly drawn),IA,MCF7 [1],inactive
same,IA,NCI-H460 [2],inactive
same,IA,SF-268 [3],inactive
CC(=O)N[C@@H]1[C@H](OCc2ccccc2)OC(CO)C(O)[C@H]1OC(C)C(=O)N[C@H](C)C(=O)N[C@H](CCC(=O)OCCNc1c2ccccc2nc2cccc([N+](=O)[O-])c12)C(N)=O (stereo partly drawn),Toxic deaths,Mus musculus [4],0
same,Growth delay (T-C/C),Mus musculus [5],32%
same,Toxic deaths,Mus musculus [6],1
same,Tumor weight,Mus musculus [7],60%
same,Toxic deaths,Mus musculus [8],2
same,Toxic deaths,Mus musculus [9],0
same,Score,[10],20
same,Growth delay (T-C/C),Mus musculus [11],17%
same,Score,[12],12
same,Tumor weight,Mus musculus [13],54%
same,Growth delay (T-C/C),Mus musculus [14],11%
same,Tumor weight,Mus musculus [15],75%
same,Score,[16],8
same,Toxic deaths,Mus musculus [17],0
same,MID log LC50,[18],6.85 M
same,Growth delay (T-C/C),Mus musculus [19],5%
same,Tumor weight,Mus musculus [20],89%
same,Growth delay (T-C/C),Mus musculus [21],21%
same,Tumor weight,Mus musculus [22],79%
same,Tumor weight,Mus musculus [23],81%
same,Growth delay (T-C/C),Mus musculus [24],2%
same,Toxic deaths,Mus musculus [25],2
same,Toxic deaths,Mus musculus [26],0
same,Tumor weight,Mus musculus [27],63%
same,Growth delay (T-C/C),Mus musculus [28],9%
CC(=O)N[C@@H]1[C@H](OCc2ccccc2)OC(CO)C(O)[C@H]1OCC(=O)N[C@H](C)C(=O)N[C@H](CCC(=O)OCCNC(=O)c1cccc2c(=O)c3ccccc3[nH]c12)C(N)=O (stereo partly drawn),IA,MCF7 [1],inactive
same,IA,NCI-H460 [2],inactive
same,IA,SF-268 [3],inactive
CC(=O)N[C@@H]1[C@H](OCc2ccccc2)OC(CO)C(O)[C@H]1OCC(=O)N[C@H](C)C(=O)N[C@H](CCC(=O)OCCCNC(=O)c1cccc2c(=O)c3ccccc3[nH]c12)C(N)=O (stereo partly drawn),Cytotoxicity,SF-268 [29],Active
same,Cytotoxicity,NCI-H460 [30],Active
same,Cytotoxicity,MCF7 [31],Active
same,MID log LC50,[18],4.04 M
CC(=O)N[C@@H]1[C@H](OCc2ccccc2)OC(CO)C(O)[C@H]1OC(C)C(=O)N[C@@H](C(=O)N[C@H](CCC(=O)OCCNC(=O)c1cccc2c(=O)c3ccccc3[nH]c12)C(N)=O)C(C)C (stereo partly drawn),IA,MCF7 [1],inactive
same,IA,NCI-H460 [2],inactive
same,IA,SF-268 [3],inactive
